Measurements published in ChEMBL document CHEMBL2057153, “Bisdionin C-a rationally designed, submicromolar inhibitor of family 18 chitinases” (ACS Med Chem Lett, 2011).

Experiments:
[1] = biological target: Endochitinase B1 (Aspergillus fumigatus, UniProt Q873X9); test: Inhibition of Aspergillus fumigatus ChitinaseB1 expressed in Escherichia coli using 4-methyumbelliferyl-beta-B-N,N'-diacetylchitobiose after 10 mins
How it was run: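 Recombinant AfChiB1, expressed and purified as reported earlier, assayed with fluorogenic 4MU-GlcNAc2 substrate. IC50 obtained from triplicate measurements at each inhibitor concentration.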

[2] = Inhibition of human chitotriosidase using 4-methyumbelliferyl-beta-B-N,N'-triacetylchitotriose as substrate after 10 mins
How it was run: (§1)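 Enzymes (AfChiA1; human chitotriosidase) expressed and purified as reported earlier, assayed with fluorogenic 4MU-GlcNAc3 substrate. IC50 from triplicate measurements at each inhibitor concentration.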

[3] = biological target: Acidic mammalian chitinase (Mus musculus, UniProt Q91XA9); test: Inhibition of AMCase in BALB/c mouse lung homogenate using 4-methyumbelliferyl-beta-B-N,N'-diacetylchitobiose after 10 mins
Acidic mammalian chitinase, sequence (Q91XA9 whole entry): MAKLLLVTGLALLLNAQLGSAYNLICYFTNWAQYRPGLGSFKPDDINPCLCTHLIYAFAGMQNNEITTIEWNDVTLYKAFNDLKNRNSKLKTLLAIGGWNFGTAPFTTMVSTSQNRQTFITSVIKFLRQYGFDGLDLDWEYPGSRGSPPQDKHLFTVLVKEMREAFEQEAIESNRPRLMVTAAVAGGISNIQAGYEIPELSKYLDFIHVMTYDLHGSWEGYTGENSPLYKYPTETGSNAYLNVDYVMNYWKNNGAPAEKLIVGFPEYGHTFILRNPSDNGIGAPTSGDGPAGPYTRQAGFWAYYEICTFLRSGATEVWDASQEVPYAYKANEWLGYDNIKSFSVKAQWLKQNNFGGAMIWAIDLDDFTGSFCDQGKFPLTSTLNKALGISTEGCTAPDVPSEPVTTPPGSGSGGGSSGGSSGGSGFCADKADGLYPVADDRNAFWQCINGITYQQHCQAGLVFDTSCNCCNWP
How it was run: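 AMCase activity taken from lung homogenate of female BALB/C mice; 100 mg lung lobe tissue homogenized in HBSS. Substrate 4MU-GlcNAc2, fluorogenic 4-methylumbelliferone release. IC50 from triplicate measurements at each inhibitor concentration.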

[4] = biological target: T1, Endochitinase A1 (Aspergillus fumigatus, UniProt Q873Y0); test: Inhibition of Aspergillus fumigatus chitinaseA1 using 4-methyumbelliferyl-beta-B-N,N'-triacetylchitotriose as substrate after 10 mins; how it was run: as §1
T1 sequence (Q873Y0 whole entry): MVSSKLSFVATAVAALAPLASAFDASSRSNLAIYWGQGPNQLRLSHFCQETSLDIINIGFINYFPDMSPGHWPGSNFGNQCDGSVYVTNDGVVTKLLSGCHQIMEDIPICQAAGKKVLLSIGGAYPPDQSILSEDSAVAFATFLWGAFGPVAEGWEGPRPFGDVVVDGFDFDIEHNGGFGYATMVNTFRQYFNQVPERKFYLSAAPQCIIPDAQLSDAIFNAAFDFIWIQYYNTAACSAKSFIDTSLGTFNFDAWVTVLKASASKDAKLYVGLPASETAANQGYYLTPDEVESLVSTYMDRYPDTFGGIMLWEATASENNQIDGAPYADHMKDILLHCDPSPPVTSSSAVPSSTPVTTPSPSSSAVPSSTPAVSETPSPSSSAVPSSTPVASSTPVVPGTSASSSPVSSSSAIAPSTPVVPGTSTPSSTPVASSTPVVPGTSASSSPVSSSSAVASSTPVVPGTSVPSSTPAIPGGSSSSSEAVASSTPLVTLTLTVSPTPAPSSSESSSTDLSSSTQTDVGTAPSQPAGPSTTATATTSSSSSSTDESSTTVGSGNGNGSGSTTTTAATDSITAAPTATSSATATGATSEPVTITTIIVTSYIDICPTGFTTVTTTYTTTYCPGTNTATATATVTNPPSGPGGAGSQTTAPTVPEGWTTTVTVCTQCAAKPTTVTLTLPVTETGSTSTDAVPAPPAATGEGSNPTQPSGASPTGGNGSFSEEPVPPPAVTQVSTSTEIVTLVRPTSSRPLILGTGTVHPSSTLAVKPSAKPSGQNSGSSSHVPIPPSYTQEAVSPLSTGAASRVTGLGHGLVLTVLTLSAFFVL

Compound | IC50 [1] | IC50 [2] | IC50 [3] | IC50 [4]
Cn1cnc2c1c(=O)n(CCn1c(=O)c3c(ncn3C)n(C)c1=O)c(=O)n2C [BISDIONIN B] | 4.8 µM | 110 µM | 90 µM | > 1000 µM
Cn1cnc2c1c(=O)n(CCCn1c(=O)c3c(ncn3C)n(C)c1=O)c(=O)n2C [BISDIONIN C] | 0.2 µM | 8.3 µM | 3.4 µM | > 1000 µM
Cn1cnc2c1c(=O)n(CCCCn1c(=O)c3c(ncn3C)n(C)c1=O)c(=O)n2C [BISDIONIN D] | 9 µM | 91 µM | – | > 1000 µM
Cn1cnc2c1c(=O)n(CCCCCn1c(=O)c3c(ncn3C)n(C)c1=O)c(=O)n2C [BISDIONIN E] | 5.7 µM | 260 µM | – | 820 µM
